We go through one molecule from PMC6605684 (The Journal of General Physiology, 2019).

Holding throughout (assay): Inside-out patch-clamp of CFTR currents in transfected CHO cells
Common to all, as to type: cell-based
In general terms: In patch-clamp work, channel activity is measured electrically.

For experiment [1], the target named is R347C-CFTR (Homo sapiens, UniProt P13569, R347C). In short, it runs like this: (§1)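 Channels in ATP exposed to test compound at pH 7.4; percent change of mean current scored. Perfusate then switched to pH 5.5, with or without prior compound exposure at pH 7.4. Fold increase taken as peak current at pH 5.5 divided by mean current at pH 7.4.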
Experiment [2] concerns the target WT-CFTR (Homo sapiens, UniProt P13569). A digest of the protocol: (§2)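 CFTR construct and GFP plasmid cotransfected into CHO cells, held at 27°C for 2–6 d. Inside-out patches at room temperature, −30 mV, NMDG-Cl solutions at pH 7.4. Channels preactivated with 25 IU PKA plus 2 mM MgATP, then test compound (max 40 µM) applied in 2 mM ATP. ATP-subtracted steady-state currents normalized to the 3 µM response in the same patch. Hill fit with base 0 and maximum 1; EC50 ± SD of fit; 3–7 patches per point.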

The target of experiment [3] is R347S-CFTR (ΔR-CFTR background) (Homo sapiens, UniProt P13569, R347S). The settings on record: pH 7.4. A digest of the protocol:
as §1

Experiment [4] concerns the target D924A-CFTR (Homo sapiens, UniProt P13569, D924A). In short, it runs like this:
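No macroscopic currents were obtained, so single-channel recordings were used: less plasmid, recorded within 2 d, 4–5 MΩ pipettes, patch held at −50 mV. Channels activated with PKA plus ATP, then PKA removed in 2 mM ATP. Activity at 3 and 20 µM test compound compared with basal activity in 2 mM ATP.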

The target of experiment [5] is S364A-CFTR (Homo sapiens, UniProt P13569, S364A). In short, it runs like this: as §2
In experiment [6] the target is S263A-CFTR (Homo sapiens, UniProt P13569, S263A). A digest of the protocol: as §2
The target in experiment [7] is N1138L/G551D-CFTR (Homo sapiens, UniProt P13569, G551D/N1138L). A digest of the protocol: as §2
The target in experiment [8] is F236A-CFTR (Homo sapiens, UniProt P13569, F236A). A digest of the protocol: as §2
The target in experiment [9] is R347D-CFTR (ΔR-CFTR background) (Homo sapiens, UniProt P13569, R347D). The note with it: pH 7.4. In short, it runs like this: as §1
The target of experiment [10] is G551D-CFTR (Homo sapiens, UniProt P13569, G551D). In short, it runs like this: as §2
Where [11] appears, read: CHO, read-out: Efficacy (% increase) of currents by GLPG1837.

Sequence of D924A-CFTR (P13569 whole entry D924A): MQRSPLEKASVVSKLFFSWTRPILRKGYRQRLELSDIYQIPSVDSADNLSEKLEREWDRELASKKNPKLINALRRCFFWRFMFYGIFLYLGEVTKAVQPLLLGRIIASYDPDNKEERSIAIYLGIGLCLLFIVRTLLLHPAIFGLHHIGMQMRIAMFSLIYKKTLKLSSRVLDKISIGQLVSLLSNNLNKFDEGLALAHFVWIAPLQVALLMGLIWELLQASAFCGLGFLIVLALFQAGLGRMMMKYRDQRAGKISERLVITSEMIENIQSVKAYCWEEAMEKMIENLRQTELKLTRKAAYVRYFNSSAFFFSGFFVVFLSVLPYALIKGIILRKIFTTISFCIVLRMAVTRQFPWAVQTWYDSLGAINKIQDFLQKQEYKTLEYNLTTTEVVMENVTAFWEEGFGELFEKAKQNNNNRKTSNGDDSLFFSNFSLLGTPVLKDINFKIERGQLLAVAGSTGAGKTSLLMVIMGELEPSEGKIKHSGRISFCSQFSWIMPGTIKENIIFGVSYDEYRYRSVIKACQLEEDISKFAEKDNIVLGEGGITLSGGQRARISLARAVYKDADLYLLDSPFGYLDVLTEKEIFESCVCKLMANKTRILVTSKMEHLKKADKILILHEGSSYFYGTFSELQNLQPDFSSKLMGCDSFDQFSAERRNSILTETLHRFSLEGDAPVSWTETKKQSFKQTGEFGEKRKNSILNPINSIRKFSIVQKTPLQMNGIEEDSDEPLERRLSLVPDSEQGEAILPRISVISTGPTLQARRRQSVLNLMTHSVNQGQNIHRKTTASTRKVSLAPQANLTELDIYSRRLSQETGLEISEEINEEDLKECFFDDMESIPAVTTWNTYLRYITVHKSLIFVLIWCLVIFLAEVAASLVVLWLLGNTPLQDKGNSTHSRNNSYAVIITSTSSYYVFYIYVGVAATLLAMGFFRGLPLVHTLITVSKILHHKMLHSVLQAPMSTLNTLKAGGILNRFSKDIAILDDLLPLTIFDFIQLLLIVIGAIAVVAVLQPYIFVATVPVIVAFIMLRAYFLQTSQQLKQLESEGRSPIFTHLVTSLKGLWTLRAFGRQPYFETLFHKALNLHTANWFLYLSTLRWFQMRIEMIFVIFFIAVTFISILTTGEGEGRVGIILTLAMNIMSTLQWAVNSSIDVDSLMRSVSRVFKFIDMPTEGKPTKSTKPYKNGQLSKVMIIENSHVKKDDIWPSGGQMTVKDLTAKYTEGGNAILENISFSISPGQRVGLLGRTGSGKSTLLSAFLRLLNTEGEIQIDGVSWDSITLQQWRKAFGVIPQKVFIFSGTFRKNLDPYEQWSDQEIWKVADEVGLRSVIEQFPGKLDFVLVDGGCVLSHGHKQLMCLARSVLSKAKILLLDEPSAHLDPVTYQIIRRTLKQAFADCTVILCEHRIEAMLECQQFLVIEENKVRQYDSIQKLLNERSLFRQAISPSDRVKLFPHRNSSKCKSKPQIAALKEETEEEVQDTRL
Sequence of F236A-CFTR (P13569 whole entry F236A): as the sequence (P13569 whole entry D924A) above, with F236A, A924D counted along it
Sequence of WT-CFTR (P13569 whole entry): as the sequence (P13569 whole entry D924A) above, with A924D counted along it
Sequence of N1138L/G551D-CFTR (P13569 whole entry G551D/N1138L): as the sequence (P13569 whole entry D924A) above, with G551D, A924D, N1138L counted along it
Sequence of S263A-CFTR (P13569 whole entry S263A): as the sequence (P13569 whole entry D924A) above, with S263A, A924D counted along it
Sequence of R347C-CFTR (P13569 whole entry R347C): as the sequence (P13569 whole entry D924A) above, with R347C, A924D counted along it
Sequence of S364A-CFTR (P13569 whole entry S364A): as the sequence (P13569 whole entry D924A) above, with S364A, A924D counted along it
Sequence of R347D-CFTR (ΔR-CFTR background) (P13569 1-633 R347D limits assumed): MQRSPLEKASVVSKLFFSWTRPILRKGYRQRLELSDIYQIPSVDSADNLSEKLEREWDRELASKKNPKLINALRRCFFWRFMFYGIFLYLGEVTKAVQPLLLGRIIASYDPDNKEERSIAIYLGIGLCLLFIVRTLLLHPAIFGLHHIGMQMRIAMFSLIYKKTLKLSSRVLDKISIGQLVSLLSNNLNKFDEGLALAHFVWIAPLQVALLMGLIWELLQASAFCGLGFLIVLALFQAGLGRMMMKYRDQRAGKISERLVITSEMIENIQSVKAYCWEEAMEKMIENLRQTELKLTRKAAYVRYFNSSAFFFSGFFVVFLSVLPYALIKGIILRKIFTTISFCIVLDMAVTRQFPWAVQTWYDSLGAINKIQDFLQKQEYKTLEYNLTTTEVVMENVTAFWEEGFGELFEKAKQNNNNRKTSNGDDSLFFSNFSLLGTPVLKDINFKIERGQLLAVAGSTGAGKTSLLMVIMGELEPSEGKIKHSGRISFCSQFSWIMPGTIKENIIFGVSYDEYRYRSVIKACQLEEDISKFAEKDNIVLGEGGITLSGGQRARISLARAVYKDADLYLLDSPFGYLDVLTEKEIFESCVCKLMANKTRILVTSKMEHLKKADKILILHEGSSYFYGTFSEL
Sequence of R347D-CFTR (ΔR-CFTR background) (P13569 837-1480 limits assumed): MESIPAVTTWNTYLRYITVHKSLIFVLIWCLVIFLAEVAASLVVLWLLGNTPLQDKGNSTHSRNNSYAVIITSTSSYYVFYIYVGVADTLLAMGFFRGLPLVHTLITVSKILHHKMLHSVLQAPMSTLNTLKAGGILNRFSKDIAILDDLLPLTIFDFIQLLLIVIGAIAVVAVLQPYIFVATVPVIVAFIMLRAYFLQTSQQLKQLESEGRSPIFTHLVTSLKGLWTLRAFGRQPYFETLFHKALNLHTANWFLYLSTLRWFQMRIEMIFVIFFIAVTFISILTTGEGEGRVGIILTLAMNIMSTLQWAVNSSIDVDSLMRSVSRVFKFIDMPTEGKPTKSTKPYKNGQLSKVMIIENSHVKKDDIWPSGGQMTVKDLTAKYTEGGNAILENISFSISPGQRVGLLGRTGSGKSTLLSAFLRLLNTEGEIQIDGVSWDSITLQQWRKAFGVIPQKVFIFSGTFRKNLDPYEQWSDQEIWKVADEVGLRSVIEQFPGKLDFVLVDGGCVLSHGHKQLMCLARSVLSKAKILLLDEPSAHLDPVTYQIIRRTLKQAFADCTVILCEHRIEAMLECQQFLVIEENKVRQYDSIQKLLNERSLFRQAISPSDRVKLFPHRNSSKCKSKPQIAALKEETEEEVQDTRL
Sequence of G551D-CFTR (P13569 whole entry G551D): as the sequence (P13569 whole entry D924A) above, with G551D, A924D counted along it
Sequence of R347S-CFTR (ΔR-CFTR background) (P13569 1-633 R347S limits assumed): as the sequence (P13569 1-633 R347D limits assumed) above, with D347S counted along it
Sequence of R347S-CFTR (ΔR-CFTR background) (P13569 837-1480 limits assumed): as the sequence (P13569 837-1480 limits assumed) above

The EC50 is the concentration at which the effect is half-maximal. Take `CC1(C)Cc2c(sc(NC(=O)c3ccn[nH]3)c2C(N)=O)C(C)(C)O1` [GLPG1837, N-(3-carbamoyl-5,5,7,7-tetramethyl-5,7-dihydro-4H-thieno[2,3-c]pyran-2-yl)-lH-pyrazole-5-carboxamide]: the “Effect of GLPG1837 on currents” value in [1] (pH 5.5) is “effectively potentiates”; in experiment [3] it was “no effect”; in [9], “no effect”. In [1] (pH 7.4), the “Percent of inhibition of currents by GLPG1837” value was 16 ± 3%. Further, the EC50 is 0.26 ± 0.04 µM in experiment [2]; over 3 µM in experiment [4]; 0.18 ± 0.01 µM in [5]; 0.27 ± 0.05 µM in [6]; 0.08 ± 0.02 µM in experiment [7]; 0.34 ± 0.14 µM in [8]. Also, in experiment [10], the response was half-maximal at 2.19 ± 0.33 µM (EC50). The “Hill coefficient of the GLPG1837 effect” value in experiment [2] is given as “≈ 1”. The Emax in [2] (setting [11]) was 115%; in experiment [5] (setting [11]) it was 126 ± 5%; in [6] (setting [11]) it was 148 ± 18%; in [7] (setting [11]), 253 ± 32%; in experiment [8] (setting [11]) it was 81 ± 14%. The “Saturating concentration of GLPG1837” value in experiment [2] (continuous presence of ATP) is recorded as 3 µM. For the same molecule, the “Decrease of apparent affinity for GLPG1837 vs WT-CFTR” value in experiment [4] was at least 10 fold. In experiment [4] (3 µM GLPG1837, microscopic recording), the “Potentiating effect of GLPG1837” value is reported as “barely discerned any potentiating effects”. Also, the ΔΔG in experiment [4] (GLPG1837, −RTln(EC50 mutant/EC50 WT)) is under -1.45 kcal/mol; in experiment [6] (GLPG1837, vs WT) it was -0.022 kcal/mol; in experiment [7] (GLPG1837, vs G551D), 1.96 kcal/mol; in experiment [8] (GLPG1837, vs WT), -0.16 kcal/mol.
